This is an account of results in ChEMBL document CHEMBL1122539, “3-Substituent effect and 3-methylene substituent effect on the structure-reactivity relationship of 7 beta-(acylamino)-3-cephem-4-carboxylic acid derivatives studied by carbon-13 and IR spectroscopies” (J Med Chem, 1984).

Where only a bound is given, the exact number is not on record here.

A short description of one series: Dissociation constant (Kobs) obtained from IR spectroscopy; f = Not detected. It is filed as physicochemical.
Consider `COC1=C(C(=O)[O-])N2C(=O)C(NC(=O)Cc3ccccc3)C2SC1.[Na+]` (stereo not given), for which the Log k entry is “Not detected”.

The nature of a further series: Geometrical mean of MIC calculated from MIC values for Escherichia coli NIHJ JC-2 and Klebsiella pneumoniae SRL-1. The series is classed as functional. A digest of the protocol: (§1)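 Agar dilution on sensitivity test agar with serial twofold antibiotic dilutions. Overnight tryptosoy broth cultures of E. coli NIHJ JC-2 and K. pneumoniae SRL-1 were diluted to about 10^6 cells/mL in the same broth, and one loopful was inoculated. Plates were incubated at 37 °C for 18–20 h. MIC was the lowest concentration inhibiting visible growth. The value is the geometric mean of the two strains' MICs.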
On to `CC(=O)OCC1=C(C(=O)[O-])N2C(=O)C(NC(=O)Cc3cccs3)C2SC1.[Na+]` (stereo not given), for which the minimal inhibitory concentration (MIC) is 25 µg/mL.

Take `O=C(Cc1ccccc1)NC1C(=O)N2C(C(=O)[O-])=C(Cl)CSC12.[Na+]` (stereo not given): the MIC is 12.5 µg/mL.

Consider `CS(=O)(=O)OC1=C(C(=O)[O-])N2C(=O)C(NC(=O)Cc3ccccc3)C2SC1.[Na+]` (stereo not given), for which the minimal inhibitory concentration (MIC) was 8.84 µg/mL.

Take `O=C(Cc1ccccc1)NC1C(=O)N2C(C(=O)[O-])=CCSC12.[Na+]` (stereo not given): the MIC was 8.85 µg/mL.

In the case of `CCOC(=O)CC1=C(C(=O)[O-])N2C(=O)C(NC(=O)Cc3ccccc3)C2SC1.[Na+]` (stereo not given), the MIC was over 100 µg/mL.

Take `CC1=C(C(=O)[O-])N2C(=O)C(NC(=O)Cc3ccccc3)C2SC1.[Na+]` (stereo not given): the MIC was 70.7 µg/mL.

The next series can be described thus: Geometrical mean of MIC calculated from MIC values for Escherichia coli NIHJ JC-2 and Klebsiella pneumoniae SRL-1. The series is classed as functional. The method, boiled down: as §1
Take `COC1=C(C(=O)[O-])N2C(=O)C(NC(=O)Cc3ccccc3)C2SC1.[Na+]` (stereo not given): the MIC is 17.7 µg/mL.

The next series is described as follows: Rate constant (Kobs) obtained from IR spectroscopy.
Take `O=C(Cc1cccs1)[N-]C1C(=O)N2C(C(=O)[O-])=C(C[n+]3ccccc3)CSC12.[Na+]` (stereo not given): the “10^2 kobsd (h^-1)” value is listed as 47.3 obs.

Take `CC(=O)OCC1=C(C(=O)[O-])N2C(=O)C(NC(=O)Cc3cccs3)C2SC1.[Na+]` (stereo not given): the “10^2 kobsd (h^-1)” value worked out at 11.1 hr-1.

On to `O=C(Cc1ccccc1)NC1C(=O)N2C(C(=O)[O-])=C(Cl)CSC12.[Na+]` (stereo not given), for which the “10^2 kobsd (h^-1)” value is given as 15.2 hr-1.

Regarding `CS(=O)(=O)OC1=C(C(=O)[O-])N2C(=O)C(NC(=O)Cc3ccccc3)C2SC1.[Na+]` (stereo not given), the “10^2 kobsd (h^-1)” value was determined as 46.5 hr-1.

Take `O=C(Cc1ccccc1)NC1C(=O)N2C(C(=O)[O-])=CCSC12.[Na+]` (stereo not given): the “10^2 kobsd (h^-1)” value is recorded as 3.1 hr-1.

Consider `CCOC(=O)CC1=C(C(=O)[O-])N2C(=O)C(NC(=O)Cc3ccccc3)C2SC1.[Na+]` (stereo not given), for which the “10^2 kobsd (h^-1)” value is 1.82 hr-1.

As to `CC1=C(C(=O)[O-])N2C(=O)C(NC(=O)Cc3ccccc3)C2SC1.[Na+]` (stereo not given), the “10^2 kobsd (h^-1)” value turned out to be 1.36 hr-1.
